IC50 data for 1 compound are collected here from publication PMC9933231 (ACS Omega, 2023).

Converted amounts (≈) assume the structure as drawn.

Data set [1] is described as follows: Cytotoxicity assay. Format: cell-based. To be noted: human, HaCaT keratinocytes. The method, boiled down: (§1)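 Cells were kept in RPMI 1640 with 10% FBS, penicillin and streptomycin at 37 °C in humidified 5% CO2, and subcultured every 3–4 days. They were seeded at 1 × 10^4 cells/well and left 24 h. Medium was then replaced with test samples, with doxorubicin as reference, for 24 h at 37 °C. CellTiter-Blue was added for 2 h at 37 °C, and fluorescence was read at ex 560/em 590 nm.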

Data set [2] is described as follows: Cytotoxicity assay. Format: cell-based. To be noted: human, HepG2 cells. The method, boiled down: as §1

A word on the IC50: it is the concentration that inhibits the measured activity by half. A high value points to lower potency. Take `COc1cccc2c1C(=O)c1c(O)c3c(c(O)c1C2=O)C[C@@](O)(C(=O)CO)C[C@@H]3O[C@H]1C[C@H](N)[C@H](O)[C@H](C)O1` [doxorubicin]: the 50% inhibitory concentration (IC50) at 24 h is 19.8 ± 0.8 µg/mL (≈ 36.4 µM) in “Cytotoxicity assay [1]” and 11.4 ± 0.5 µg/mL (≈ 21 µM) in “Cytotoxicity assay [2]”.
